Screens (PubChem BioAssay)
The list is not random: actives were taken first. Their share in the collection is about 3.3%.
SENP6 block: inhibitors of human SENP6 protease; 330,000 tested, 1.8% active; inhibition, % at 10 µM; AID 2599; Recombinant SENP6 catalytic domain, aminoluciferin luminescence; Q9GZR1;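 active = inhibition above about 50% at the single tested dose, limit read from the data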;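 note: plate controls were DMSO wells with enzyme for no effect and DMSO wells lacking enzyme for full effect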
SENP8 block-1: blocks the human protease SENP8; 330,000 tested, 1.2% active; inhibition, % at 10 µM; purified SENP8, Z-RLRGG-aminoluciferin cleavage, luminescence; Q96LD8; in the data active = inhibition above about 50%
NRP1-CendR mod: NRP-1/CendR interaction modulation; O14786; FAM-RPARPAR peptide binding to NRP-1, fluorescence polarization; inhibition, % at 25 µM; 360,000 tested, 0.85% active;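 active = inhibition or corrected inhibition above about 18%, plus a signal ratio from 0.5 to 1.5, limit read from the data, passing the limit was not always enough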
SENP7 block: SENP7 protease inhibition | 330,000 tested, 1.5% active | Q9BQF6 | recombinant SENP7, Z-RLRGG-aminoluciferin luminescence, 40 min | inhibition, % at 5 µM;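 active = inhibition above about 50% at the single test dose, limit read from the data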;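 note: plate controls were DMSO with enzyme for no effect and no enzyme buffer wells for full effect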
SENP8 block-2: SENP8 (human) protease inhibition; Q96LD8; recombinant SENP8, Nedd8 substrate fluorescence; inhibition, % at 20 µM; 360,000 tested, 0.64% active; AID 602440; in the data active = inhibition mostly above about 40%, no sharp cut-off; inactive = mostly below about 27%
SENP1 FRET inh: inhibitors of human SENP1 SUMO protease catalytic domain; inhibition, % at 10 µM; recombinant SENP1 catalytic domain, CyPet-SUMO1-YPet FRET cleavage; Q9P0U3; 360,000 tested, 0.21% active;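 active = inhibition at least 30% at 10 µM, raw YFP signal under a set limit, fluorescence ratio 0.5 to 1.5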;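 note: 0% = enzyme with DMSO and 100% = no enzyme wells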
Target sequence (Q9P0U3 419-644 limits assumed): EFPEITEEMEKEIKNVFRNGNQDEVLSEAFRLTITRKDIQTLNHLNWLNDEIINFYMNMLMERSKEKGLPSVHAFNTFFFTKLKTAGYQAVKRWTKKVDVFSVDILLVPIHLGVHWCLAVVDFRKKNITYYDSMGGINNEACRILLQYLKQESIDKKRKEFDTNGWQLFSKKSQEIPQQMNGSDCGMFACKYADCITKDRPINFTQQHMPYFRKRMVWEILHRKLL
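Assay system: hSENP1 catalytic domain, recombinant. Amount: SENP1 enzyme, 20 pM final. Schedule: 50 min reaction, RT, dark. Technique: FRET, CFP and YFP emission. Control set: no-enzyme wells low, DMSO-plus-enzyme wells high control.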
SENP8 confirm: human SENP8 inhibition, confirmed; 6,200 tested, 40% active; AID 488912; inhibition, % at 12.5 µM; Recombinant SENP8, Z-RLRGG-aminoluciferin luminescence, 60 min; shares compounds with SENP7 block;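 active = mean inhibition across replicates above about 50%, limit read from the data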
SENP6 confirm: confirmation of human SENP6 protease inhibitors. recombinant SENP6, Z-RLRGG-aminoluciferin luminescence. AID 488915. inhibition, % at 12.5 µM. shares compounds with SENP7 block. 6,200 tested, 58% active
SENP7 confirm: confirmation of human SENP7 protease inhibitors | shares compounds with SENP7 block | recombinant SENP7, Z-RLRGG-aminoluciferin luminescence, 40 min | inhibition, % at 12.5 µM | 6,200 tested, 69% active | AID 488917
Casp3 SENP sel: inhibits human caspase-3 in SENP selectivity test; 6,200 tested, 60% active; shares compounds with SENP7 block; inhibition, % at 12.5 µM; purified caspase-3, Z-DEVD-aminoluciferin luminescence, 60 min; AID 488918;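 active = mean inhibition above about 50%, limit read from the data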;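 note: plate controls were enzyme with DMSO for no effect and wells without caspase-3 for full effect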
Target sequence (P42574 28-227 limits assumed): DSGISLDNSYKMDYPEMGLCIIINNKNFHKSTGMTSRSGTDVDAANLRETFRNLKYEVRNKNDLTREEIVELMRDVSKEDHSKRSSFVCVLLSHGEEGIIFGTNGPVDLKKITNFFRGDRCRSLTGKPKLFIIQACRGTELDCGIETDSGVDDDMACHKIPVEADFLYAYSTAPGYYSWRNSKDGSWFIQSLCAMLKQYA
SENP luc ctr: luminescence interference (SENP counter-screen) | 6,200 tested, 39% active | inhibition, % at 12.5 µM | Pre-incubated SENP8/Z-RLRGG-aminoluciferin, luciferase luminescence interference | shares compounds with SENP7 block | AID 488919;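 active = mean inhibition above about 50% when retested at one dose, limit read from the data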;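 note: plate controls were DMSO wells with completed reaction for no effect and substrate without enzyme for full effect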
* = called active by the depositor.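 Rule for the calls, unless noted: active = mean inhibition above about 50% in the one-dose retest (limit read from the data); inactive = the rest.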

Results for Cc1ccsc1/C=N/n1cnc2sc(C)c(C)c2c1=O ?
SENP6 block: 70.4*; SENP8 block-1: 42.6; NRP1-CendR mod: -1.6; SENP7 block: 45.6; SENP8 block-2: 20.9; SENP1 FRET inh: 0.7; SENP8 confirm: 23.0; SENP6 confirm: 19.8; SENP7 confirm: 21.7; Casp3 SENP sel: 28.6; SENP luc ctr: 8.3

Results for COc1ccc(NC(=O)c2cc([N+](=O)[O-])ccc2O)cc1 ?
SENP6 block: 99.6*; SENP8 block-1: 95.5*; NRP1-CendR mod: 4.4; SENP7 block: 99.7*; SENP8 block-2: 29.0; SENP1 FRET inh: 2.5; SENP8 confirm: -24.9; SENP6 confirm: 101.3*; SENP7 confirm: 104.2*; Casp3 SENP sel: 100.1*; SENP luc ctr: 100.1*

What do the screens show for `CCN1C[C@@H]2[C@@H]3C(=O)N(Cc4ccccc4)C(=O)[C@@H]3[C@](Cc3ccccc3)(C1=O)N2C(=O)c1ccc(Br)cc1`?
NRP1-CendR mod: -12.2; SENP8 block-2: -4.1; SENP1 FRET inh: -2.8

How did CC(C)CC(=O)NS(=O)(=O)c1ccc(N)cc1 do in these assays?
SENP6 block: -14.9; SENP8 block-1: 0.8; NRP1-CendR mod: 1.9; SENP7 block: -3.9; SENP8 block-2: 14.7; SENP1 FRET inh: 2.5

How did COC(=O)C[C@H]1C=C[C@@H](NC(=O)NC2CCCCC2)[C@@H](CO)O1 do in these assays?
NRP1-CendR mod: 11.0; SENP8 block-2: 14.2; SENP1 FRET inh: 1.6

How did CCCOc1ccc(C(=O)NC(=S)Nc2nc3ccccc3s2)cc1 do in these assays?
SENP6 block: 2.7; SENP8 block-1: -6.2; NRP1-CendR mod: 12.3; SENP7 block: 91.9*; SENP8 block-2: 26.5; SENP1 FRET inh: -1.1; SENP8 confirm: 5.0; SENP6 confirm: 10.5; SENP7 confirm: 15.9; Casp3 SENP sel: 5.1; SENP luc ctr: 12.1

How did O=C(O)CN1C(=O)/C(=C/C=C/c2ccccc2)SC1=S do in these assays?
SENP6 block: -10.9; SENP8 block-1: -18.9; NRP1-CendR mod: -46.6; SENP7 block: -8.1; SENP8 block-2: 3.9; SENP1 FRET inh: 0.7

Results for O=C(Nc1nccs1)c1ccc(-c2ccccc2Cl)o1 ?
SENP6 block: 78.9*; SENP8 block-1: 61.7*; NRP1-CendR mod: 8.1; SENP7 block: 70.0*; SENP8 block-2: -75.6; SENP1 FRET inh: -1.0; SENP8 confirm: 65.6*; SENP6 confirm: 69.0*; SENP7 confirm: -6.6; Casp3 SENP sel: 22.7; SENP luc ctr: 25.2

How did CC(=Nc1ccc(O)cc1)c1sc2ccccc2c1O do in these assays?
SENP6 block: 88.9*; SENP8 block-1: 75.1*; NRP1-CendR mod: 143.9; SENP7 block: 78.6*; SENP8 block-2: 15.8; SENP1 FRET inh: -19.1; SENP8 confirm: 79.9*; SENP6 confirm: 79.9*; SENP7 confirm: 95.9*; Casp3 SENP sel: 68.5*; SENP luc ctr: 81.3*

Results for O=C(CC(NC(=O)OCc1ccccc1)C(=O)OCc1ccccc1)OCc1ccccc1 (stereo unspecified) ?
NRP1-CendR mod: 18.4; SENP8 block-2: -3.5; SENP1 FRET inh: -2.8

What do the screens show for `O=C(O)c1cccc(Nc2ncnc3sccc23)c1`?
SENP6 block: 91.1*; SENP8 block-1: 79.5*; NRP1-CendR mod: 1.0; SENP7 block: 86.4*; SENP8 block-2: -19.2; SENP1 FRET inh: -29.5; SENP8 confirm: 91.8*; SENP6 confirm: 90.6*; SENP7 confirm: 100.3*; Casp3 SENP sel: 63.6*; SENP luc ctr: 88.3*
